The source of these data is ChEMBL document CHEMBL3044849, “Synthesis and insecticidal activities of novel N-sulfenyl-N'-tert-butyl-N,N'-diacylhydrazines. 1. N-alkoxysulfenate derivatives” (2007).

The mortality is the share of the test organisms that died. In general, LC50 refers to the concentration lethal to half of the exposed cells or organisms.

What all share (format): functional
In assay [1] the test system is Mythimna separata. In words: Stomach toxicity against fourth-instar larval stage of Mythimna separata (Oriental armyworm) in compound-pretreated corn leaves assessed as mortality at 50 mg/kg at 25+/-1 degC measured after 4 days.
The subject of assay [2] is Mythimna separata. Description: Stomach toxicity against fourth-instar larval stage of Mythimna separata (Oriental armyworm) in compound-pretreated corn leaves assessed as mortality at 25 mg/kg at 25+/-1 degC measured after 4 days.
Assay [3] concerns Mythimna separata. Description: Stomach toxicity against fourth-instar larval stage of Mythimna separata (Oriental armyworm) in compound-pretreated corn leaves assessed as mortality at 10 mg/kg at 25+/-1 degC measured after 4 days.
A further assay relates to Helicoverpa armigera. In words: Contact toxicity against fourth-instar larval stage of Helicoverpa armigeraassessed as mortality at 25 +/-1 degC applied topically on the thoracic tergite measured per gm of larva after 48 hr. Put shortly: (§1)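 Fourth-instar larvae of tobacco cutworm, Asian corn borer and cotton bollworm were used. Compounds in acetone at five to seven concentrations; 1 µL applied to the thoracic tergite by automatic microapplicator. Acetone-only control. Usually 40 insects per dose, four replicates, kept under rearing conditions at 25 ± 1 °C. Mortality at 48 h gave LD50; ratios use reference LD50 over test LD50.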

In assay [4] the test system is Spodoptera exigua. In words: Toxic ratio of RH-5992 LC50 to compound LC50 for third-instar larval stage of Spodoptera exigua measured after 3 days by leaf-dip method.
For another assay, the system named is Ostrinia furnacalis. In words: Contact toxicity against fourth-instar larval stage of Ostrinia furnacalis (Asian corn borer) assessed as mortality at 25 +/-1 degC applied topically on the thoracic tergite measured per gm of larva after 48 hr. The gist of the method: as §1
In assay [5] the test system is Spodoptera exigua. Description: Stomach toxicity against third-instar larval stage of Spodoptera exigua in cabbage leaves assessed as mortality at 25 +/-1 degC treated for 3 secs before larval infestation measured after 3 days by leaf-dip method. Conditions: for LC50: Spodoptera exigua, Instar larval stage, 72 h. The gist of the method:
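Leaf-dip assay: fresh cabbage leaf discs (5 cm × 3 cm) were dipped 3 s in test solution and air-dried, then placed singly in boxes with five third-instar beet armyworm larvae per disc. Water- and acetone-treated leaves served as controls. Held at 25 ± 1 °C; percentage mortality was read 3 days after treatment, in triplicate.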

In assay [6] the test system is Mythimna separata. Description: Stomach toxicity against fourth-instar larval stage of Mythimna separata (Oriental armyworm) in compound-pretreated corn leaves assessed as mortality at 5 mg/kg at 25+/-1 degC measured after 4 days.
Assay [7] relates to Mythimna separata. In words: Contact toxicity against fourth-instar larval stage of Mythimna separata (Oriental armyworm) assessed as mortality at 25 +/-1 degC applied topically on the thoracic tergite measured per larva after 96 hr. The gist of the method: (§2)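 Oriental armyworm fourth-instar larvae each received 0.306 µL of acetone dilution at varying concentrations on the thoracic tergite via platinum loop. Acetone-only control. Larvae were returned to rearing conditions at 25 ± 1 °C and mortality was scored 96 h after treatment. LD50 and LD90 were derived from triplicate treatments; ratios use reference over test values.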

The test system of assay [8] is Mythimna separata. In words: Toxic ratio of RH-5992 LD90 to compound LD90 for fourth-instar larval stage of Mythimna separata (Oriental armyworm) measured after 96 hr. Put shortly: as §2
A further assay concerns Spodoptera litura. Description: Contact toxicity against fourth-instar larval stage of Spodoptera litura assessed as mortality at 25 +/-1 degC applied topically on the thoracic tergite measured per gm of larva after 48 hr. The gist of the method: as §1
Assay [9] deals with Mythimna separata. In words: Stomach toxicity against fourth-instar larval stage of Mythimna separata (Oriental armyworm) in compound-pretreated corn leaves assessed as mortality at 2.5 mg/kg at 25+/-1 degC measured after 4 days.
The test system of assay [10] is Mythimna separata. In words: Toxic ratio of RH-5992 LD50 to compound LD50 for fourth-instar larval stage of Mythimna separata (Oriental armyworm) measured after 96 hr. Put shortly: as §2
The test system of assay [11] is Spodoptera exigua. In words: Toxic ratio of RH-5992 LC90 to compound LC90 for third-instar larval stage of Spodoptera exigua measured after 3 days by leaf-dip method.
The test system of assay [12] is Mythimna separata. In words: Stomach toxicity against fourth-instar larval stage of Mythimna separata (Oriental armyworm) in compound-pretreated corn leaves assessed as mortality at 100 mg/kg at 25+/-1 degC measured after 4 days.

The structures appear in SMILES notation. Values after ≈ are worked out from the molar mass of the structure shown.

For the compound `COSN(C(=O)c1ccccc1)N(C(=O)c1ccccc1)C(C)(C)C`, the mortality at 50 mg/kg in the assay with Mythimna separata [1] was determined as 100%. Besides, the mortality at 25 mg/kg in the assay on Mythimna separata [2] is 100%. The mortality at 10 mg/kg in the assay with Mythimna separata [3] was 0%.
For `CCc1ccc(C(=O)N(SOC)N(C(=O)c2cc(C)cc(C)c2)C(C)(C)C)cc1`, the mortality at 25 mg/kg in the assay on Mythimna separata [2] amounted to 100%. Further, the LD50 in the assay on Helicoverpa armigera is 73.907 µg; in the assay with Ostrinia furnacalis, 44.961 µg; in the assay with Mythimna separata [7] it was 0.0195 µg; in the assay on Spodoptera litura, 16.061 µg. The RatioLC50 in the assay with Spodoptera exigua [4] amounted to 3.4. The mortality at 10 mg/kg with Mythimna separata [3] turned out to be 100%. Besides, the LC90 in the assay with Spodoptera exigua [5] is 524.29 µg/mL (≈ 1260 µM). Moreover, the median lethal concentration (LC50) in the assay on Spodoptera exigua [5] was 24.4 µg/mL (≈ 58.7 µM). For the same compound, the mortality at 5 mg/kg in the assay on Mythimna separata [6] was 100%. For the same compound, the LD90 in the assay with Mythimna separata [7] was 0.0479 µg. The Ratio was 154 with Mythimna separata [8], 141 in the assay on Mythimna separata [10] and 5.1 in the assay with Spodoptera exigua [11]. In addition, in the assay on Mythimna separata [9], the mortality at 2.5 mg/kg came to 100%.
As for `CCOSN(C(=O)c1ccc(CC)cc1)N(C(=O)c1cc(C)cc(C)c1)C(C)(C)C`, the mortality at 50 mg/kg in the assay with Mythimna separata [1] stood at 100%. In the assay on Mythimna separata [2], the mortality at 25 mg/kg came to 100%. The mortality at 10 mg/kg in the assay on Mythimna separata [3] is 100%. In addition, in the assay with Mythimna separata [6], the mortality at 5 mg/kg was 100%. In addition, the mortality at 2.5 mg/kg with Mythimna separata [9] amounted to 70%.
Take `CCCOSN(C(=O)c1ccc(CC)cc1)N(C(=O)c1cc(C)cc(C)c1)C(C)(C)C`: in the assay with Mythimna separata [1], the mortality at 50 mg/kg came to 100%. Besides, the mortality at 25 mg/kg in the assay with Mythimna separata [2] amounted to 100%. For the same compound, in the assay with Mythimna separata [3], the mortality at 10 mg/kg is 100%. Moreover, the mortality at 5 mg/kg in the assay on Mythimna separata [6] is 90%. In addition, in the assay with Mythimna separata [9], the mortality at 2.5 mg/kg was 80%.
As to `CCc1ccc(C(=O)N(SOC(C)C)N(C(=O)c2cc(C)cc(C)c2)C(C)(C)C)cc1`, the mortality at 50 mg/kg with Mythimna separata [1] worked out at 100%. Further, in the assay on Mythimna separata [2], the mortality at 25 mg/kg turned out to be 100%. In addition, in the assay on Mythimna separata [3], the mortality at 10 mg/kg is 100%. In addition, the mortality at 5 mg/kg in the assay with Mythimna separata [6] worked out at 100%. Further, the mortality at 2.5 mg/kg with Mythimna separata [9] was 50%.
Turning to `CCCCOSN(C(=O)c1ccc(CC)cc1)N(C(=O)c1cc(C)cc(C)c1)C(C)(C)C`, in the assay on Mythimna separata [1], the mortality at 50 mg/kg was determined as 100%. The mortality at 25 mg/kg with Mythimna separata [2] stood at 100%. For the same compound, the mortality at 10 mg/kg with Mythimna separata [3] came to 100%. Also, in the assay on Mythimna separata [6], the mortality at 5 mg/kg came out at 100%. The mortality at 2.5 mg/kg in the assay on Mythimna separata [9] worked out at 90%.
On to `CCc1ccc(C(=O)N(SOCC(C)C)N(C(=O)c2cc(C)cc(C)c2)C(C)(C)C)cc1`, for which the mortality at 5 mg/kg in the assay with Mythimna separata [6] turned out to be 100%. For the same compound, in the assay with Mythimna separata [9], the mortality at 2.5 mg/kg was determined as 80%.
With `CCc1ccc(C(=O)N(SOC(C)(C)C)N(C(=O)c2cc(C)cc(C)c2)C(C)(C)C)cc1`, the mortality at 50 mg/kg in the assay on Mythimna separata [1] stood at 100%. Also, the mortality at 25 mg/kg with Mythimna separata [2] was determined as 100%. Besides, the mortality at 10 mg/kg in the assay with Mythimna separata [3] came out at 100%. Besides, in the assay on Mythimna separata [6], the mortality at 5 mg/kg stood at 70%. For the same compound, the mortality at 2.5 mg/kg in the assay with Mythimna separata [9] is 60%.
For `CCCCCOSN(C(=O)c1ccc(CC)cc1)N(C(=O)c1cc(C)cc(C)c1)C(C)(C)C`, in the assay on Mythimna separata [6], the mortality at 5 mg/kg was found to be 100%. The mortality at 2.5 mg/kg in the assay on Mythimna separata [9] stood at 100%.
On to `CCc1ccc(C(=O)N(SOC(C)(C)CC)N(C(=O)c2cc(C)cc(C)c2)C(C)(C)C)cc1`, for which the mortality at 5 mg/kg in the assay with Mythimna separata [6] is 80%. Besides, the mortality at 2.5 mg/kg in the assay on Mythimna separata [9] worked out at 70%.
The corresponding values for `CCc1ccc(C(=O)N(SOCc2ccccc2)N(C(=O)c2cc(C)cc(C)c2)C(C)(C)C)cc1` are 90% and 70%.
On the same counts, the results for `CCc1ccc(C(=O)N(SOCCc2ccccc2)N(C(=O)c2cc(C)cc(C)c2)C(C)(C)C)cc1` are 90% and 50%.
The corresponding values for `CCc1ccc(C(=O)N(SOCCF)N(C(=O)c2cc(C)cc(C)c2)C(C)(C)C)cc1` are 100% and 70%.
With `CCc1ccc(C(=O)N(SOCC(F)(F)F)N(C(=O)c2cc(C)cc(C)c2)C(C)(C)C)cc1`, in the assay on Mythimna separata [6], the mortality at 5 mg/kg was 100%. Moreover, the mortality at 2.5 mg/kg in the assay on Mythimna separata [9] worked out at 90%.
With `CCc1ccc(C(=O)N(SOCCOC)N(C(=O)c2cc(C)cc(C)c2)C(C)(C)C)cc1`, the mortality at 5 mg/kg in the assay with Mythimna separata [6] came out at 90%. The mortality at 2.5 mg/kg with Mythimna separata [9] stood at 70%.
On the same counts, the results for `CCOCCOSN(C(=O)c1ccc(CC)cc1)N(C(=O)c1cc(C)cc(C)c1)C(C)(C)C` are 100% and 90%.
Regarding `COSN(C(=O)c1ccc2c(c1C)OC(C)C2)N(C(=O)c1cc(C)cc(C)c1)C(C)(C)C` (stereo not drawn), the mortality at 2.5 mg/kg with Mythimna separata [9] stood at 80%.
Turning to `CCOSN(C(=O)c1ccccc1)N(C(=O)c1ccccc1)C(C)(C)C`, the mortality at 50 mg/kg in the assay on Mythimna separata [1] was 85%. In addition, the mortality at 25 mg/kg with Mythimna separata [2] was 0%. In addition, in the assay with Mythimna separata [12], the mortality at 100 mg/kg stood at 100%.
Regarding `CCCOSN(C(=O)c1ccccc1)N(C(=O)c1ccccc1)C(C)(C)C`, the mortality at 50 mg/kg with Mythimna separata [1] worked out at 90%. Also, the mortality at 25 mg/kg with Mythimna separata [2] stood at 50%. The mortality at 10 mg/kg with Mythimna separata [3] worked out at 10%.
As to `CC(C)OSN(C(=O)c1ccccc1)N(C(=O)c1ccccc1)C(C)(C)C`, the mortality at 50 mg/kg with Mythimna separata [1] was determined as 100%. Besides, the mortality at 25 mg/kg with Mythimna separata [2] worked out at 100%. In addition, the mortality at 10 mg/kg in the assay with Mythimna separata [3] amounted to 10%.
With `CC(C)(C)OSN(C(=O)c1ccccc1)N(C(=O)c1ccccc1)C(C)(C)C`, the mortality at 50 mg/kg with Mythimna separata [1] stood at 100%. In the assay on Mythimna separata [2], the mortality at 25 mg/kg came to 100%. The mortality at 10 mg/kg in the assay on Mythimna separata [3] worked out at 10%.
For `Cc1cc(C)cc(C(=O)N(NC(=O)c2ccc3c(c2C)OC(C)C3)C(C)(C)C)c1` (stereo not drawn) [FUXIAN], the mortality at 5 mg/kg in the assay with Mythimna separata [6] was found to be 100%. The mortality at 2.5 mg/kg in the assay with Mythimna separata [9] was determined as 90%.
With `CC(C)(C)N(NC(=O)c1ccccc1)C(=O)c1ccccc1` [RH-5849], the mortality at 50 mg/kg with Mythimna separata [1] amounted to 100%. For the same compound, the mortality at 25 mg/kg with Mythimna separata [2] was found to be 70%. Further, in the assay with Mythimna separata [3], the mortality at 10 mg/kg is 0%.
`CCc1ccc(C(=O)NN(C(=O)c2cc(C)cc(C)c2)C(C)(C)C)cc1` [TEBUFENOZIDE]: the LD50 in the assay on Helicoverpa armigera stood at 1311.9 µg; with Ostrinia furnacalis it was 59.414 µg; with Mythimna separata [7], 0.0275 µg; in the assay with Spodoptera litura it was 527.12 µg. Further, the RatioLC50 in the assay with Spodoptera exigua [4] is 1. Further, the mortality at 10 mg/kg in the assay on Mythimna separata [3] came out at 100%. Further, the LC90 in the assay on Spodoptera exigua [5] turned out to be 2648.6 µg/mL (≈ 7510 µM). The LC50 with Spodoptera exigua [5] was found to be 83.4 µg/mL (≈ 237 µM). In addition, the mortality at 5 mg/kg in the assay with Mythimna separata [6] worked out at 95%. Besides, in the assay with Mythimna separata [7], the LD90 turned out to be 0.0739 µg. For the same compound, the Ratio with Mythimna separata [8] is listed as 100; in the assay with Mythimna separata [10], 100; with Spodoptera exigua [11], 1. Besides, the mortality at 2.5 mg/kg in the assay on Mythimna separata [9] was found to be 55%.
